Assay results gathered from unrelated publications.
Protocols differ between the studies behind these lines.
Target: Mitogen-activated protein kinase 6 (MAPK6, Homo sapiens, UniProt Q16659)

`Cc1cnc(Nc2ccc(C(=O)N3CCC(N4CCCC4)CC3)cc2)nc1-c1cc2ccccc2s1` gave a remaining binding of 0.1% (binding; competition with immobilised ligand; 1 µM).
The remaining binding of `CN(c1nccc(-c2cnn3ncccc23)n1)C1CC1` is reported as 87% (binding; 1 µM).
The remaining binding of `C[C@@]1(Cc2ccc(C#N)cc2)C(=O)N(c2cc(Cl)cc(Cl)c2)c2ncc(C(=O)NC3(c4nc(C5CCC5)no4)CC3)n21` is reported as 100% (cell-free assay; competition with immobilised ligand; 1 µM).
`C[C@@H](c1ccc(-n2cnc3c(N)ncnc32)cc1)N1CCc2nn(C)c(Cc3ccccc3)c2C1=O` gave a remaining binding of 93% (binding; competition with immobilised ligand; 0.1 µM).
For `Cc1c[nH]c2nccc(Oc3c(F)cc(Nc4cc(Cl)nc(N)n4)cc3F)c12`, the remaining binding was 95% (cell-free assay; competition with immobilised ligand; 0.1 µM).
`CNC(=O)[C@@H]1CC[C@@H](n2c(-c3ccc4cnccc4c3)nc3ccc(C(=O)NCc4cccc(C(N)=O)c4)cc32)C1` gave a remaining binding of 100% (binding; competition with immobilised ligand; 1 µM).
`CCCOc1ccc([C@H]2[C@H](C(=O)O)[C@@H](c3ccc4c(c3)OCO4)CN2CC(=O)Nc2c(CC)cccc2CC)cc1` has a remaining binding of 92% (cell-free assay; competition with immobilised ligand; 1 µM).
With `O=C(NCCCN1CCOCC1)c1ccc(Nc2ncc(Cl)c(-c3ccc(Cl)s3)n2)cc1` the remaining binding was 0.05% (binding; competition with immobilised ligand; 1 µM).
With `c1cnn2ncc(-c3ccnc(N4CCC45COC5)n3)c2c1` the remaining binding was 92% (binding; 1 µM).
`O=C(NCC1CCOCC1)c1n[nH]cc1NC(=O)c1c(F)cccc1F` has a remaining binding of 86% (binding; competition with immobilised ligand; 1 µM).
`CCCCN(CCCC)C(=O)CN1C[C@H](c2cc(OC)c3c(c2)OCO3)[C@@H](C(=O)O)[C@@H]1CC(C)(C)CCC` has a remaining binding of 100% (cell-free assay; competition with immobilised ligand; 1 µM).
With `CC1CCCN1c1nccc(-c2cnn3ncccc23)n1` (stereo not shown) the remaining binding was 89% (binding; 1 µM).
`N#CC1(c2ccccn2)CCN(Cc2cc(C(=O)N3CCCC3)c(=O)n3ccccc23)CC1` gave a remaining binding of 79% (cell-free assay; competition with immobilised ligand; 1 µM).
`C[C@@H]1CCN(c2nccc(-c3cnn4ncccc34)n2)C1` has a remaining binding of 100% (binding; 1 µM).
For `CS(=O)(=O)N1CCCC(NC(=O)[C@H](CCC2CCCCC2)NC(=O)c2ccc(CNC(=O)c3cnc4ccccn34)cc2)C1` (stereo partly shown), the remaining binding was 96% (cell-free assay; competition with immobilised ligand; 0.1 µM).
`COc1ccnn2ncc(-c3ccnc(N(C)C)n3)c12` has a remaining binding of 85% (binding; 1 µM).
The remaining binding of `C=CC(=O)N1CCC(C(=O)NCC(=O)N2CCN(c3nc(-c4cnc(N)nc4C(F)F)nc(N4CCOCC4)n3)CC2)CC1` is reported as 96% (binding; competition with immobilised ligand; 1 µM).
For `Cc1nc(C2CCN(C(=O)c3ccc(OC(F)(F)F)cc3N)CC2)c2ncc(N3CCN(C)CC3)cc2n1`, the remaining binding was 100% (cell-free assay; competition with immobilised ligand; 1 µM).
The remaining binding of `CN(C)c1nccc(-c2cnn3ncccc23)n1` is reported as 100% (binding; 1 µM).
`O=C(c1ccc(Nc2ncc(Cl)c(-c3ccc(Cl)s3)n2)cc1)N1CCC(N2CCCC2)CC1` has a remaining binding of 0% (binding; competition with immobilised ligand; 1 µM).
`N[C@@H]1CCN(c2nccc(-c3cnn4ncccc34)n2)C1` has a remaining binding of 100% (binding; 1 µM).
`c1cncc(-c2cccc(Nc3nccc(NC4CCCCC4)n3)c2)c1` gave a remaining binding of 100% (binding; competition with immobilised ligand; 10 µM).
